The list is not random: actives were taken first. Their share in the collection is about 3.2%.
NR2E3 ag-1: inhibitors of NR2E3-RetCOR corepressor binding, primary screen, NR2E3 agonist project, biochemical, TR-FRET, GST-NR2E3, biotin-RetCOR; 1536-well; AID 2300, 2010; inhibition of corepressor binding, % at 4.78 µM; 320,000 tested, 0.12% active;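 active = percent inhibition above the cutoff of mean plus 3 SD of all tested compounds, set per screening campaign, cut at about 20% in these data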
Target sequence (Q9Y5X4 whole entry, looked up): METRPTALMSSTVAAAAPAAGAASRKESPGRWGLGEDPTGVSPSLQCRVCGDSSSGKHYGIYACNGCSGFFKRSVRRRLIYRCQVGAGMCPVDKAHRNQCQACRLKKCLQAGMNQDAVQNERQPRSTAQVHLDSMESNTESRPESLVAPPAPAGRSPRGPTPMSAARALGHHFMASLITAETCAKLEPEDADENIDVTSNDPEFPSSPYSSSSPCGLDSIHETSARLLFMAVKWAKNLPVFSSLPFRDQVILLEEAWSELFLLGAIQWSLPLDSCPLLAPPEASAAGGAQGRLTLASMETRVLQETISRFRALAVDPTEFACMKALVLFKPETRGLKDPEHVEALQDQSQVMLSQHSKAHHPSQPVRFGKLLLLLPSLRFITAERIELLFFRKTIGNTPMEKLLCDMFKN
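system = GST-tagged NR2E3 plus biotinylated RetCOR corepressor | input = 1.35 nM GST-NR2E3 | also added = 7 nM biotin-RetCOR | schedule = 5 h incubation at 4 °C | measured by = TR-FRET with europium anti-GST and streptavidin-D2, 340 nm excitation | read-out = percent loss of FRET ratio relative to control wells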
DAX1 inh-1: DAX1 (NR0B1) inhibitors on StAR promoter, primary screen, cell-based, luminescence, SF-1 (NR5A1), full-length DAX-1; inhibition, % at 6.8 µM; AID 652010, 2013; HEK293T StAR-luciferase reporter, SF-1/DAX-1 repression relief; 370,000 tested, 1.1% active;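 active = inhibition above the mean over all tested compounds plus 3 SD, cut at about 3.6% in these data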;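 note: higher inhibition means more luminescence from relief of DAX-1 repression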
GASC-1 inh: inhibitors of GASC-1 histone demethylase, primary screen, biochemical, fluorescence, DELFIA europium; Lysine-specific demethylase 4C (Homo sapiens), Q9H3R0; GST-JMJD2C(1-420) H3K9me3 demethylation; inhibition, % at 2.35 µM; 330,000 tested, 0.069% active;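 active = more than half of a compound's replicate wells show inhibition beyond 50%, single wells judged on their own value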;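 note: signal counts dimethyl H3K9 product captured on neutravidin plate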
DAX1 inh-2: DAX1 (NR0B1) inhibitors, primary screen, cell-based, HEK293, Gal4-DAX1, luciferase luminescence | 340,000 tested, 0.99% active | inhibition, % at 6.75 µM | HEK293 Gal4-DAX1 luciferase reporter;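 active = inhibition above the mean over all tested compounds plus 3 SD, cut at about 4.2% in these data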;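 note: inhibition shows as a rise in luminescence from relieved DAX1 repression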
Target sequence (P51843 207-470 limits assumed): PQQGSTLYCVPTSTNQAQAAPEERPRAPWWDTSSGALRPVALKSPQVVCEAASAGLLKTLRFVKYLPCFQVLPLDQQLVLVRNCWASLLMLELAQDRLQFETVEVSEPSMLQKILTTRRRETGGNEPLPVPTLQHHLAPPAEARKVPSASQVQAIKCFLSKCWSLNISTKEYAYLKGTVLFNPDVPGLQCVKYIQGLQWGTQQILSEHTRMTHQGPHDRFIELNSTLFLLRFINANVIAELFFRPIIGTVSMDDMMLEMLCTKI
NR2E3 ag-2: NR2E3 agonists in two-hybrid cells, primary screen, cell-based, luminescence, CHO-S, Gal4-NCOR/VP16-NR2E3. Photoreceptor-specific nuclear receptor (Homo sapiens), Q9Y5X4. luciferase. inhibition of corepressor binding, % at 3.98 µM. 360,000 tested, 0.35% active. AID 602229, 2012;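 active = inhibition above the mean of all tested compounds plus 3 SD, cut at about 70% in these data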;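 note: higher means lower luciferase signal from less NR2E3 corepressor binding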
SMARCA2 act: SMARCA2 (BRM) function activators, primary screen, cell-based, luminescence, high throughput; MG213 cells, MMTV-luciferase reporter, dexamethasone, overnight; activation, % at 9.1 µM; 370,000 tested, 1% active; AID 652017, 2013; in the data active = activation above about 7.8%
Numbers stand for hits.

CCOC(=O)C1CCN(C(=O)C(C)Sc2ccc(Cl)cc2)CC1 (stereo not drawn) was read as NR2E3 ag-1 inactive, DAX1 inh-1 inactive, GASC-1 inh inconclusive, DAX1 inh-2 4.7, NR2E3 ag-2 inactive and SMARCA2 act inactive.
`Cc1sc2nc(CN3CCOCC3)nc(NS(=O)(=O)c3ccccc3)c2c1C` gave NR2E3 ag-1 inactive, DAX1 inh-1 inactive, GASC-1 inh inactive, DAX1 inh-2 6.3, NR2E3 ag-2 inactive and SMARCA2 act inactive.
CC(C)NC(=O)NC1CCN(CC(=O)Nc2ccc3c(c2)OCCO3)CC1 was read as DAX1 inh-1 inactive and SMARCA2 act inactive.
O=c1c2cc([N+](=O)[O-])ccc2sn1-c1ccccc1 was read as DAX1 inh-1 inactive, DAX1 inh-2 inactive, NR2E3 ag-2 inactive and SMARCA2 act inactive.
`O=C(c1cccc(F)c1)N(Cc1ccccn1)CC1CCCO1` (stereo not drawn) gave DAX1 inh-1 inactive and SMARCA2 act inactive.
Screening O=C1Cc2ccccc2C(=O)N1CCc1ccccc1 returned NR2E3 ag-1 inactive, DAX1 inh-1 inactive, GASC-1 inh inactive, DAX1 inh-2 4.7, NR2E3 ag-2 inactive and SMARCA2 act inactive.
Cc1nn(-c2ccccc2)c2sc(C(=O)N3CCC4(CC3)OCCO4)cc12 was read as DAX1 inh-1 inactive and SMARCA2 act inactive.
Screening O=C(O)c1ccc(CS(=O)(=O)c2cccc(C(F)(F)F)c2)o1 returned NR2E3 ag-1 inactive, DAX1 inh-1 inactive, GASC-1 inh inactive, DAX1 inh-2 4.5, NR2E3 ag-2 inactive and SMARCA2 act inactive.
For COc1cccc(C(=O)O/N=C(\N)c2ccc(C)cc2)c1 the results were NR2E3 ag-1 inactive, DAX1 inh-1 inactive, GASC-1 inh inactive, DAX1 inh-2 4.5, NR2E3 ag-2 inactive and SMARCA2 act inactive.
`COc1cccc(NC(=O)c2ccn(C)n2)c1` gave NR2E3 ag-1 inactive, DAX1 inh-1 inactive, GASC-1 inh inactive, DAX1 inh-2 inactive, NR2E3 ag-2 inactive and SMARCA2 act inactive.
COC1=C[C@H](C(=O)NCc2ccccn2)[C@@]2(C)Cc3ccccc3[C@H]2CC1=O was read as DAX1 inh-1 inactive and SMARCA2 act inactive.
NC(=O)c1ncn([C@@H]2O[C@H](C(=O)N[C@H](Cc3c[nH]c4ccccc34)C(=O)N3CCN(C(=O)N4CCCCC4)CC3)[C@@H](O)[C@H]2O)n1 was read as DAX1 inh-1 inactive and SMARCA2 act inactive.
`CC(C)(C)Nc1nc(Cl)nc(NCCN2CCOCC2)n1` gave NR2E3 ag-1 inactive, DAX1 inh-1 inactive, GASC-1 inh inactive, DAX1 inh-2 5.4, NR2E3 ag-2 inactive and SMARCA2 act inactive.
`Cc1ccc(S(=O)(=O)NNC(=O)Nc2ccc(Cl)cc2)cc1` gave NR2E3 ag-1 inactive, DAX1 inh-1 inactive, GASC-1 inh inactive, DAX1 inh-2 inactive, NR2E3 ag-2 inactive and SMARCA2 act 8.8.
Fc1ccc(-c2nc3ccc(Cl)cn3c2Cc2ccccc2)cc1 was read as DAX1 inh-1 inactive, DAX1 inh-2 inactive, NR2E3 ag-2 inactive and SMARCA2 act inactive.
For COC(=O)[C@H]1C[C@@]2(N3CCCC3)c3ccccc3N(C(=O)OC(C)(C)C)[C@H]2N1C(=O)OC(C)(C)C the results were DAX1 inh-1 inactive and SMARCA2 act inactive.
`Cc1ccc(C(=O)Nc2ccc3c(c2)OCO3)cc1S(=O)(=O)N1CCCC1` gave NR2E3 ag-1 inactive, DAX1 inh-1 inactive, GASC-1 inh inactive, DAX1 inh-2 inactive, NR2E3 ag-2 inactive and SMARCA2 act inactive.
`Cc1ccc(N(CC(=O)Nc2ccc(-c3nc4ccc(C)cc4s3)cc2)S(C)(=O)=O)cc1` gave NR2E3 ag-1 inactive, DAX1 inh-1 4.4, GASC-1 inh inactive, DAX1 inh-2 inactive, NR2E3 ag-2 inactive and SMARCA2 act inactive.
`COc1ccc(Sc2cccc3c2S(=O)(=O)N([C@H](C)c2ccccc2)C[C@@H](COCc2ccccc2)O3)cc1OC` gave DAX1 inh-1 inactive and SMARCA2 act inactive.
Screening O=C1CNC(=S)N1c1nc(-c2ccccc2)cs1 returned NR2E3 ag-1 inactive, DAX1 inh-1 inactive, GASC-1 inh inactive, DAX1 inh-2 inactive, NR2E3 ag-2 inactive and SMARCA2 act inactive.
Screening Nc1ccccc1NC1=CC(=O)CC(c2ccco2)C1 (stereo not drawn) returned NR2E3 ag-1 inactive, DAX1 inh-1 inactive, GASC-1 inh inactive, DAX1 inh-2 inactive, NR2E3 ag-2 inactive and SMARCA2 act 7.9.
For Cc1ccc(NC(=O)COC(=O)CC2CC3CCC2C3)cc1S(=O)(=O)N1CCOCC1 (stereo not drawn) the results were DAX1 inh-1 3.6, GASC-1 inh inactive, DAX1 inh-2 inactive, NR2E3 ag-2 inactive and SMARCA2 act inactive.
`CSc1ncccc1C(=O)OCC(=O)c1cc(C)n(C)c1C` gave DAX1 inh-1 inactive, GASC-1 inh inactive, DAX1 inh-2 4.3, NR2E3 ag-2 inactive and SMARCA2 act inactive.
For CC(=O)N1CCN(C(=O)CSc2nc3cccnc3n2C)CC1 the results were DAX1 inh-1 inactive and SMARCA2 act inactive.
Cc1c(Cl)cccc1NC(=O)CSc1sc2c(O)cc(=O)[nH]c2c1C#N was read as NR2E3 ag-1 inactive, DAX1 inh-1 inactive, GASC-1 inh inactive, DAX1 inh-2 4.4, NR2E3 ag-2 inactive and SMARCA2 act inactive.
Screening COc1cccc(/C(N)=N/OC(=O)Cc2ccccc2[N+](=O)[O-])c1 returned NR2E3 ag-1 inactive, DAX1 inh-1 inactive, GASC-1 inh inactive, DAX1 inh-2 4.7, NR2E3 ag-2 inactive and SMARCA2 act inactive.
`CC(C)(C)N(Cc1cn(Cc2ccccc2)nn1)S(=O)(=O)c1ccccc1Br` gave DAX1 inh-1 inactive and SMARCA2 act inactive.
Screening NC(=O)CN(c1ccc([N+](=O)[O-])cc1)S(=O)(=O)c1ccccc1 returned NR2E3 ag-1 inactive, DAX1 inh-1 inactive, GASC-1 inh inactive, DAX1 inh-2 4.4, NR2E3 ag-2 inactive and SMARCA2 act inactive.
Screening Cc1ccc(NC(=O)CCNC(=O)c2ccc(Cl)cc2)cc1C returned NR2E3 ag-1 inactive, DAX1 inh-1 inactive, GASC-1 inh inactive, DAX1 inh-2 inactive, NR2E3 ag-2 inactive and SMARCA2 act inactive.
For Cc1ccc(OCc2cc(C(=O)N3CCN(C4CCCC4)CC3)no2)cc1C the results were NR2E3 ag-1 inactive, DAX1 inh-1 inactive, GASC-1 inh inactive, DAX1 inh-2 inactive, NR2E3 ag-2 inactive and SMARCA2 act inactive.
